Most compounds without a hit are left out; they make up all but 2.3% or so of the library.
PLC-gamma1 inh: PLC-gamma1 (human) inhibition, primary screen; P19174; purified PLC-gamma1, fluorogenic substrate, fluorescence; inhibition, % at 12.2 µM; actives 0.84% (n = 370,000); AID 720700; in the data active = inhibition above about 9.5%
PLC-beta3 inh: PLC-beta3 (human) inhibition, primary screen | Purified PLC-beta3, fluorogenic substrate, fluorescence | inhibition, % at 12.2 µM | actives 0.18% (n = 370,000) | AID 720704; in the data active = inhibition above about 11%;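 also: 0% = median of compound wells on plate and 100% = full blocker control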
Tb MetRS inh: blocks T. brucei methionyl-tRNA synthetase activity; purified T. brucei MetRS, ATP depletion, Kinase-Glo luminescence; inhibition, % at 11.9 µM; actives 0.4% (n = 360,000); AID 624268;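 active = inhibition above a per-plate cutoff of the control wells' mean inhibition plus 3 SD, cut at about 5.5% in these data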;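 also: 0% = DMSO wells median and 100% = median of wells with control inhibitor compound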
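Measured by: Kinase-Glo luciferase luminescence reporting remaining unconsumed ATP. Material: purified T. brucei MetRS enzyme. Doses: 11.9 µM compound single dose, 0.9% DMSO. Medium: HEPES buffer containing pyrophosphatase, BSA, spermine, DTT. Times: 15 min preincubation, 2 h reaction, all 25 °C. Reagent: methionine, ATP and bulk E. coli tRNA.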
ADAM17 inh: inhibitors of human ADAM17. recombinant ADAM17, EDANS/DABCYL FRET peptide cleavage. inhibition, % at 6.95 µM. P78536. actives 0.83% (n = 370,000);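 active = inhibition above the mean of compounds lying between control limits plus 3 SD, set per campaign, cut at about 8.5% in these data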;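 also: 0% = DMSO-only wells as the low control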
ADAM10 inh: ADAM10 inhibition, QFRET primary screen; actives 0.62% (n = 370,000); recombinant ADAM10, EDANS/DABCYL FRET peptide cleavage, 3 h; O14672; inhibition, % at 7 µM;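 active = inhibition above a per-campaign cutoff equal to the mean of compounds falling between control-based bounds plus 3 SD, cut at about 20% in these data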;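 also: 0% = DMSO wells while the 100% control is not disclosed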
ADAM10 ctr: ADAM10 inhibition, counter-screen for ADAM17 exosite hits; AID 743256; inhibition, % at 6.95 µM; shares compounds with ADAM17 inh; recombinant ADAM10, EDANS/DABCYL FRET peptide cleavage, 3 h; actives 47% (n = 2,900);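 active = mean inhibition over the triplicate runs exceeds the activity threshold set in the earlier primary screen, cut at about 20% in these data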;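 also: 0% = DMSO wells and 100% = marimastat wells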
ADAM17 confirm: confirmation of inhibitors of human ADAM17; inhibition, % at 6.95 µM; actives 65% (n = 2,900); recombinant ADAM17, EDANS/DABCYL QFRET peptide cleavage; shares compounds with ADAM17 inh; AID 743257;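 active = mean inhibition across replicates above the hit cutoff set in the primary screen, cut at about 8.5% in these data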;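 also: 0% = DMSO wells and 100% = marimastat wells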
* = called active by the depositor; x = not tested or not shown.

SMILES | PLC-gamma1 inh | PLC-beta3 inh | Tb MetRS inh | ADAM17 inh | ADAM10 inh | ADAM10 ctr | ADAM17 confirm
COc1ccc(NC(=O)C(OC(=O)c2ccc([N+](=O)[O-])o2)c2ccccc2)cc1Cl (stereo unspecified) | -2.5 | -2.4 | 0.1 | 9.8* | 5.0 | 24.9* | 11.7*
O=C(Nc1ccc2c(c1)OCCO2)C(c1ccnc2ccccc12)N1CCN(c2ccc(C(F)(F)F)cn2)CC1 (stereo unspecified) | 0.8 | -0.5 | -0.4 | 10.7* | 15.6 | 54.0* | 25.1*
CC1CN(C(=O)COc2ncnc3ccccc23)CC(C)O1 (stereo unspecified) | 3.6 | 7.3 | -0.5 | 9.7* | -4.5 | -6.5 | 1.0
COc1cc(-c2nc(-c3ccc4c(c3)-c3ccccc3S4(=O)=O)c(-c3ccccc3)[nH]2)cc(OC)c1O | -35.4 | -41.4 | 0.1 | 8.8* | -10.4 | 16.2 | 14.1*
Cc1ccc(-c2nn3c(C)nnc3s2)cc1NC(=O)c1cccs1 | 1.5 | 0.2 | -0.3 | 11.5* | 8.0 | 5.7 | 7.5
COc1ccc(-c2n[nH]c(=S)n2-c2cc(OC)ccc2OC)cc1 | 0.8 | -7.8 | 0.0 | -1.1 | 0.2 | x | x
CC/C(C)=N/Nc1nc2c(c(=O)[nH]c(=O)n2C)n1Cc1ccccc1 | -4.2 | -19.9 | -0.8 | 9.1* | 13.9 | 4.6 | 3.4
COC(=O)[C@@]12C[C@@H](CC(=O)NCc3ccccc3)C(=O)N(Cc3cccc4ccccc34)C1=CCC(C)(C)C2 | 3.0 | 3.7 | -0.3 | 9.1* | 17.0 | 14.8 | 6.2
CCCCn1nnnc1C(c1cc2ccccc2o1)N1CCN(c2cc(C)nc3ccccc23)CC1 (stereo unspecified) | -0.2 | -4.5 | 0.1 | 8.8* | 9.8 | -13.0 | 0.7
COc1cc(S(=O)(=O)NCc2ccccn2)ccc1Cl | 6.0 | 2.5 | -0.1 | 2.5 | 9.4 | x | x
Cc1ccc(C(=O)NCC(=O)OCc2nnc(-c3ccc([N+](=O)[O-])cc3)o2)s1 | 4.3 | -10.4 | 0.2 | 1.6 | -2.1 | x | x
O=C(CNC(=S)N(Cc1ccccc1)Cc1cccs1)NCc1ccc(F)cc1 | -3.0 | -6.8 | -1.4 | -2.0 | 2.4 | x | x
NS(=O)(=O)c1ccc(CCNC(=O)c2cc(=O)[nH]c3ccccc23)cc1 | -23.0 | -39.3 | -0.4 | -16.0 | -61.5 | x | x
O=S(=O)(NCCc1csc(-c2ccc(C(F)(F)F)cc2)n1)c1ccc2c(c1)OCCO2 | -1.8 | -4.6 | -0.4 | 9.3* | -2.8 | 7.5 | 10.4*
O=C(Nc1ccn(CCCNCc2ccc3c(c2)OCO3)c(=O)n1)OCc1ccccc1 | 0.6 | 3.9 | -0.1 | 0.2 | 9.7 | x | x
COc1ccc(S[C@]2(C(=O)N(C)C)CC(=O)N(C(=O)c3ccccc3)[C@@H]2c2ccc(OC)cc2)cc1 | 1.1 | -0.4 | x | 2.8 | 0.1 | x | x
Cc1ccc(C)c(S(=O)(=O)N2CCN(C(=O)CSC(=S)N3CCCC3)CC2)c1 | 1.1 | 2.2 | -0.3 | -4.9 | 6.2 | x | x
O=C(NNC(=O)C1CCC1)c1ccccc1F | 8.4 | -0.7 | 0.1 | 9.9* | 1.1 | -0.5 | 1.7
OC(c1ccccc1)(c1nc(-c2cc(F)cc(F)c2)cs1)C(F)(F)F (stereo unspecified) | 1.3 | 0.8 | -0.1 | 9.5* | 17.3 | 39.9* | 17.8*
COc1cccc(CNC(=O)[C@H]2CCCN2C(=O)[C@H]2CCCN2C(=O)c2ccc(F)c(C(F)(F)F)c2)c1 | -0.7 | 1.3 | x | -5.8 | -2.2 | x | x
O=C(CN1c2ccccc2Sc2ccccc21)N/N=C/c1ccc([N+](=O)[O-])cc1 | 4.0 | 1.1 | -1.1 | 12.5* | 15.4 | 29.1* | 17.1*
CCOC(=O)[C@H]1[C@H]2COc3ccc(Br)cc3[C@@H]2N2C(=O)CN(Cc3ccc(F)cc3)C(=O)[C@@]12C | 0.1 | -0.1 | -0.3 | -1.0 | 7.1 | x | x
CCOc1cc2c3c(c1)C1(C(=O)N3C(C)(C)C=C2C)C(C#N)=C(N)Oc2cc(O)ccc21 (stereo unspecified) | 6.2 | -4.3 | -1.4 | 9.0* | 4.7 | 8.9 | 11.8*
COc1cc(OC)cc(C(=O)NC2CCN(Cc3nnnn3Cc3ccc(F)cc3)CC2)c1 | -0.8 | -2.8 | -1.0 | -2.0 | -5.8 | x | x
C[C@H]1CC[C@@]2(O[C@@H](CCO)C[C@@H](O)[C@@H]2O)O1 | 1.3 | 3.5 | -0.4 | -1.7 | 4.9 | x | x
SMILES | PLC-gamma1 inh | PLC-beta3 inh | Tb MetRS inh | ADAM17 inh | ADAM10 inh | ADAM10 ctr | ADAM17 confirm
COc1ccc(Cn2cc(Cn3c4ccccc4c(=O)n3C(C)C)nn2)cc1 | -46.3 | -57.5 | -1.1 | -92.9 | -326.4 | x | x
COc1cccc(CN(Cc2ccco2)S(=O)(=O)c2ccc(S(=O)(=O)NCc3ccccc3)cc2)c1OC | 8.7 | 3.5 | -0.9 | 14.0* | 39.0* | 43.1* | 23.7*
NS(=O)(=O)c1ccc(NC(=O)N[C@@H](Cc2ccccc2)C(=O)O)cc1 | 4.3 | 5.0 | -0.1 | 9.8* | -0.3 | 10.8 | 8.4
CCN(CC)c1ccc(/C=C2\C(=O)c3ccc(C(=O)O)cc3C2=O)cc1 | -2.3 | -7.5 | -0.5 | -3.4 | -10.1 | x | x
CN(C)c1ccc(S(=O)(=O)NCC(=O)OCC(=O)Nc2cc(Cl)cc(Cl)c2)cc1[N+](=O)[O-] | 6.3 | 1.4 | 1.0 | 9.9* | 19.5 | 41.5* | 23.4*
COc1ccc(OCc2cc(C(=O)NC(C)c3nc(C)cs3)no2)c(Cl)c1 (stereo unspecified) | 0.5 | 2.2 | 0.8 | 2.8 | -2.4 | x | x
COC(=O)c1ccc(CNC(=O)COC(=O)C23CC4CC(CC(C4)C2)C3)cc1 | 3.3 | 4.2 | -0.6 | 8.7* | 10.3 | 8.6 | 2.7
O=C(CCC(=O)c1cccs1)OCc1nc2ccccc2s1 | -1.9 | -4.9 | -0.1 | -4.2 | -13.8 | x | x
N#CCC(CNc1ncc(C(F)(F)F)cc1Cl)OC(=O)c1ccc(Cl)cc1Cl (stereo unspecified) | -2.8 | -0.8 | 0.8 | 9.6* | 9.9 | 40.6* | 19.0*
O=C(O)Cc1csc2ccccc12 | 6.4 | 8.8 | -0.3 | 10.0* | 8.8 | -9.5 | -4.2
C#CCNC(=O)C[C@H]1C[C@@]2(C(=O)OC)C(=C[C@H](C(C)(C)C)O[C@@H]2C)N(Cc2ccccc2)C1=O | -2.5 | -2.3 | x | -2.6 | -4.5 | x | x
CN(C(=O)c1ccc(NC(=O)Cc2cccc(NC(=O)C3CCCN(C(=O)C4CCCC4)C3)c2)cc1)C1CCCC1 (stereo unspecified) | 5.9 | 10.2 | -0.2 | 9.4* | 5.1 | 17.6 | 8.6
Cc1cc(Nc2cc(Cl)cc(Cl)c2)cc(=O)n1-c1cc(Cl)cc(Cl)c1 | 4.5 | -0.5 | x | 0.0 | -0.7 | x | x
Cc1cccc(N(CC(=O)NCc2ccco2)S(=O)(=O)c2ccccc2)c1 | -2.7 | 1.6 | 0.3 | -3.2 | -9.1 | x | x
